Calls of active or inactive are those of the source. No cut-off for these calls is given here.
Key:
Proteus mirabilis = assay: Antibacterial activity against Proteus mirabilis ATCC 12453 assessed as growth inhibition by broth microdilution method; format: functional, organism-based
Outline: (§1)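 Preliminary screen: 10 µl of each bacterial suspension spotted on Mueller-Hinton agar containing compound at 1,000 µg ml⁻¹, then incubated 37 °C for 18 h. Inocula were prepared in sterile saline at 0.5 McFarland (150 × 10⁶ CFU ml⁻¹). Compounds were dissolved in DMSO stocks and diluted twofold in Mueller-Hinton broth, final 3.91–1,000 µg ml⁻¹. MIC read in µg ml⁻¹ (CLSI 2008), with ampicillin, cefuroxime and vancomycin as reference agents.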

Staphylococcus aureus [1] = assay: Antibacterial activity against Staphylococcus aureus ATCC 25923 assessed as growth inhibition by broth microdilution method; format: functional; outline: as §1
Bacillus subtilis = assay: Antibacterial activity against Bacillus subtilis ATCC 6633 assessed as growth inhibition by broth microdilution method; format: functional; outline: as §1
Staphylococcus aureus [2] = assay: Antibacterial activity against Staphylococcus aureus 14001 assessed as growth inhibition by broth microdilution method; format: functional; outline: as §1
Micrococcus luteus = assay: Antibacterial activity against Micrococcus luteus ATCC 10240 assessed as growth inhibition by broth microdilution method; format: functional; outline: as §1
Bacillus cereus = assay: Antibacterial activity against Bacillus cereus ATCC 10876 assessed as growth inhibition by broth microdilution method; format: functional; outline: as §1
Klebsiella pneumoniae = assay: Antibacterial activity against Klebsiella pneumoniae ATCC 13883 assessed as growth inhibition by broth microdilution method; format: functional, organism-based; outline: as §1
[3] = test system: Staphylococcus epidermidis; assay: Antibacterial activity against Staphylococcus epidermidis ATCC 12228 assessed as growth inhibition by broth microdilution method; format: functional; outline: as §1
Escherichia coli = assay: Antibacterial activity against Escherichia coli ATCC 25922 assessed as growth inhibition by broth microdilution method; format: functional, organism-based; outline: as §1
Pseudomonas aeruginosa = assay: Antibacterial activity against Pseudomonas aeruginosa ATCC 9027 assessed as growth inhibition by broth microdilution method; format: functional, organism-based; outline: as §1

| MIC (Staphylococcus aureus [1]) | MIC (Bacillus subtilis) | MIC (Staphylococcus aureus [2]) | MIC (Micrococcus luteus) | MIC (Bacillus cereus) | MIC [3] | SMILES | growth inhibition (GI) (Proteus mirabilis) | MBC (Staphylococcus aureus [1]) | MBC (Bacillus subtilis) | MBC (Staphylococcus aureus [2]) | MBC (Micrococcus luteus) | MBC (Bacillus cereus) | growth inhibition (GI) (Klebsiella pneumoniae) | MBC [3] | growth inhibition (GI) (Escherichia coli) | growth inhibition (GI) (Pseudomonas aeruginosa) |
| --- | --- | --- | --- | --- | --- | --- | --- | --- | --- | --- | --- | --- | --- | --- | --- | --- |
| 1000 µg/mL | 500 µg/mL | 1000 µg/mL | 500 µg/mL | 1000 µg/mL | 1000 µg/mL | S=c1n(CN2CCCC2)nc(-c2ccccc2)n1-c1ccc(Br)cc1 | inactive | > 1000 µg/mL | 1000 µg/mL | > 1000 µg/mL | 1000 µg/mL | > 1000 µg/mL | inactive | > 1000 µg/mL | inactive | inactive |
| 1000 µg/mL | 1000 µg/mL | 1000 µg/mL | 1000 µg/mL | 1000 µg/mL | 1000 µg/mL | CCN(CC)Cn1nc(-c2ccccc2)n(-c2ccc(Br)cc2)c1=S | inactive | > 1000 µg/mL | > 1000 µg/mL | > 1000 µg/mL | > 1000 µg/mL | > 1000 µg/mL | inactive | > 1000 µg/mL | inactive | inactive |
| – | – | – | – | 62.5 µg/mL | – | CC1(C)S[C@@H]2[C@H](NC(=O)[C@H](N)c3ccccc3)C(=O)N2[C@H]1C(=O)O [AMPICILLIN] | – | – | – | – | – | – | – | – | – | – |
| 31.2 µg/mL | 62.5 µg/mL | – | 31.2 µg/mL | 62.5 µg/mL | 62.5 µg/mL | CCN(CC)Cn1nc(-c2cccc(Cl)c2)n(-c2ccc(Br)cc2)c1=S | inactive | > 1000 µg/mL | 500 µg/mL | – | 500 µg/mL | > 1000 µg/mL | inactive | > 1000 µg/mL | inactive | inactive |
| 62.5 µg/mL | 125 µg/mL | 125 µg/mL | 62.5 µg/mL | 62.5 µg/mL | 62.5 µg/mL | S=c1n(CN2CCOCC2)nc(-c2ccc(Cl)cc2)n1-c1ccc(Br)cc1 | inactive | 1000 µg/mL | 125 µg/mL | > 1000 µg/mL | > 1000 µg/mL | > 1000 µg/mL | inactive | 1000 µg/mL | inactive | inactive |
| 1000 µg/mL | 1000 µg/mL | 1000 µg/mL | 250 µg/mL | 1000 µg/mL | 1000 µg/mL | S=c1n(CN2CCOCC2)nc(-c2ccccc2)n1-c1ccc(Br)cc1 | inactive | > 1000 µg/mL | > 1000 µg/mL | > 1000 µg/mL | 1000 µg/mL | > 1000 µg/mL | inactive | > 1000 µg/mL | inactive | inactive |
| 31.2 µg/mL | 62.5 µg/mL | – | 31.2 µg/mL | 62.5 µg/mL | 62.5 µg/mL | S=c1n(CN2CCCCC2)nc(-c2cccc(Cl)c2)n1-c1ccc(Br)cc1 | inactive | > 1000 µg/mL | 1000 µg/mL | – | > 1000 µg/mL | 1000 µg/mL | inactive | > 1000 µg/mL | inactive | inactive |
| 31.2 µg/mL | 15.6 µg/mL | 125 µg/mL | 62.5 µg/mL | 62.5 µg/mL | 31.2 µg/mL | S=c1n(CN2CCCC2)nc(-c2ccccc2Cl)n1-c1ccc(Br)cc1 | inactive | 500 µg/mL | 125 µg/mL | 500 µg/mL | 1000 µg/mL | > 1000 µg/mL | inactive | 500 µg/mL | inactive | inactive |

The remaining lines, values behind:

| SMILES | MIC (Staphylococcus aureus [1]) | MIC (Bacillus subtilis) | MIC (Staphylococcus aureus [2]) | MIC (Micrococcus luteus) | MIC (Bacillus cereus) | MIC [3] | growth inhibition (GI) (Proteus mirabilis) | MBC (Staphylococcus aureus [1]) | MBC (Bacillus subtilis) | MBC (Staphylococcus aureus [2]) | MBC (Micrococcus luteus) | MBC (Bacillus cereus) | growth inhibition (GI) (Klebsiella pneumoniae) | MBC [3] | growth inhibition (GI) (Escherichia coli) | growth inhibition (GI) (Pseudomonas aeruginosa) |
| --- | --- | --- | --- | --- | --- | --- | --- | --- | --- | --- | --- | --- | --- | --- | --- | --- |
| S=c1n(CN2CCCCC2)nc(-c2ccc(Cl)cc2)n1-c1ccc(Br)cc1 | 1000 µg/mL | 1000 µg/mL | 1000 µg/mL | 1000 µg/mL | 1000 µg/mL | 1000 µg/mL | inactive | > 1000 µg/mL | > 1000 µg/mL | > 1000 µg/mL | > 1000 µg/mL | > 1000 µg/mL | inactive | > 1000 µg/mL | inactive | inactive |
| CN[C@H](CC(C)C)C(=O)N[C@H]1C(=O)N[C@@H](CC(N)=O)C(=O)N[C@H]2C(=O)N[C@H]3C(=O)N[C@H](C(=O)N[C@H](C(=O)O)c4cc(O)cc(O)c4-c4cc3ccc4O)[C@H](O)c3ccc(c(Cl)c3)Oc3cc2cc(c3O[C@@H]2O[C@H](CO)[C@@H](O)[C@H](O)[C@H]2O[C@H]2C[C@](C)(N)[C@H](O)[C@H](C)O2)Oc2ccc(cc2Cl)[C@H]1O [VANCOMYCIN] | – | – | 0.98 µg/mL | – | – | – | – | – | – | 3.91 µg/mL | – | – | – | – | – | – |
| CCN(CC)Cn1nc(-c2ccccc2Cl)n(-c2ccc(Br)cc2)c1=S | 62.5 µg/mL | 31.2 µg/mL | 125 µg/mL | 62.5 µg/mL | 62.5 µg/mL | 62.5 µg/mL | inactive | > 1000 µg/mL | 62.5 µg/mL | > 1000 µg/mL | 250 µg/mL | > 1000 µg/mL | inactive | > 1000 µg/mL | inactive | inactive |
| S=c1n(CN2CCCCC2)nc(-c2ccccc2)n1-c1ccc(Br)cc1 | 1000 µg/mL | 1000 µg/mL | 1000 µg/mL | 500 µg/mL | 1000 µg/mL | 1000 µg/mL | inactive | > 1000 µg/mL | > 1000 µg/mL | > 1000 µg/mL | 1000 µg/mL | > 1000 µg/mL | inactive | > 1000 µg/mL | inactive | inactive |
| S=c1n(CN2CCOCC2)nc(-c2cccc(Cl)c2)n1-c1ccc(Br)cc1 | 31.2 µg/mL | 62.5 µg/mL | – | 31.2 µg/mL | 62.5 µg/mL | 125 µg/mL | inactive | > 1000 µg/mL | 1000 µg/mL | – | 500 µg/mL | > 1000 µg/mL | inactive | > 1000 µg/mL | inactive | inactive |
| S=c1n(CN2CCCCC2)nc(-c2ccccc2Cl)n1-c1ccc(Br)cc1 | 500 µg/mL | 250 µg/mL | 500 µg/mL | 500 µg/mL | 1000 µg/mL | 1000 µg/mL | inactive | > 1000 µg/mL | > 1000 µg/mL | > 1000 µg/mL | > 1000 µg/mL | > 1000 µg/mL | inactive | > 1000 µg/mL | inactive | inactive |
| CCN(CC)Cn1nc(-c2ccc(Cl)cc2)n(-c2ccc(Br)cc2)c1=S | 31.2 µg/mL | 31.2 µg/mL | 62.5 µg/mL | 15.6 µg/mL | 31.2 µg/mL | 31.2 µg/mL | inactive | 250 µg/mL | 500 µg/mL | 250 µg/mL | 62.5 µg/mL | 250 µg/mL | inactive | 250 µg/mL | inactive | inactive |
| S=c1n(CN2CCCC2)nc(-c2cccc(Cl)c2)n1-c1ccc(Br)cc1 | 31.2 µg/mL | 62.5 µg/mL | – | 62.5 µg/mL | 62.5 µg/mL | 250 µg/mL | inactive | > 1000 µg/mL | 500 µg/mL | – | > 1000 µg/mL | > 1000 µg/mL | inactive | > 1000 µg/mL | inactive | inactive |
| S=c1n(CN2CCCC2)nc(-c2ccc(Cl)cc2)n1-c1ccc(Br)cc1 | 31.2 µg/mL | 63 µg/mL | 62.5 µg/mL | 7.81 µg/mL | 31.2 µg/mL | 31 µg/mL | inactive | 500 µg/mL | 125 µg/mL | 1000 µg/mL | 250 µg/mL | > 1000 µg/mL | inactive | 1000 µg/mL | inactive | inactive |
| CO/N=C(\C(=O)N[C@@H]1C(=O)N2C(C(=O)O)=C(COC(N)=O)CS[C@H]12)c1ccco1 [CEFUROXIME] | 0.49 µg/mL | 15.6 µg/mL | – | 0.98 µg/mL | 31.2 µg/mL | 0.24 µg/mL | – | – | – | – | – | – | – | – | – | – |
| S=c1n(CN2CCOCC2)nc(-c2ccccc2Cl)n1-c1ccc(Br)cc1 | 125 µg/mL | 125 µg/mL | 250 µg/mL | 62.5 µg/mL | 125 µg/mL | 125 µg/mL | inactive | 500 µg/mL | 250 µg/mL | 500 µg/mL | 250 µg/mL | > 1000 µg/mL | inactive | 500 µg/mL | inactive | inactive |
